mABHD4 FP – ABHD4 (mouse) inhibition, primary FP screen | purified mABHD4, FP-Rh probe fluorescence polarization | inhibition, % at 8.92 µM | actives 0.54% (n = 370,000);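 active = inhibition exceeding the mean over every tested compound plus 3 SD, cut at about 30% in these data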;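 also: 0% = plate median of compound wells and 100% = S159A mutant with DMSO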
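Test system: mouse ABHD4 enzyme, wild type. Reagent: FP-Rh fluorescent activity-based probe, added after compound pre-incubation. Timing: pre-incubation 45 min, probe exposure 60 min, at 25 °C. Technique: FP readout, ex 525 nm / em 598 nm. Benchmarks: high control S159A mutant with DMSO, low control median of compound wells.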
SIAE primary – inhibitors of human sialic acid acetylesterase SIAE; Q9HAT2; SIAE FP-Rh probe binding, fluorescence polarization; inhibition, % at 9.66 µM; actives 0.69% (n = 370,000);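 active = inhibition above a cutoff: mean of compounds within the control limits plus 3 SD of those, cut at about 17% in these data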;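 also: 0% = plate median of compound wells and 100% = probe without SIAE protein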
TCR-CD3 inh – human TCR-CD3 binding inhibition; inhibition, % at 9.4 µM; TAMRA-labeled TCR probe fluorescence, biochemical; AID 651800; actives 0.37% (n = 360,000);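 also: recombinant mutant TCR 2C K166C tagged with TAMRA read by polarization; 0% = receptor in buffer alone and 100% = receptor with positive control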
PAD4 inh – PAD4 (human) enzyme inhibition; Q9UM07; recombinant PAD4, RCA probe fluorescence polarization; inhibition, % at 6.36 µM; actives 0.41% (n = 330,000); AID 485272;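 active = percent inhibition above a cutoff equal to the mean of all tested compounds plus 3 SD, cut at about 15% in these data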;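 also: 0% = PAD4 with RCA probe and DMSO and 100% = probe without PAD4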
HTRA1 inhibitor – HTRA1 (human) protease inhibition; Q92743; actives 0.5% (n = 340,000); recombinant HTRA1, FP-rhodamine activity-based probe, fluorescence polarization; inhibition, % at 5.96 µM; in the data active = inhibition above about 36%;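 also: 0% = enzyme with DMSO and 100% = wells lacking enzyme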
PRMT1 FP inh – inhibitors of human PRMT1 | inhibition, % at 2.79 µM | recombinant PRMT1, activity-based probe fluorescence polarization | Q99873 | actives 1.3% (n = 370,000) | AID 652257;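 active = inhibition above about 21% made by adding two undisclosed values, limit read from the data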
Target sequence (Q99873 whole entry, looked up): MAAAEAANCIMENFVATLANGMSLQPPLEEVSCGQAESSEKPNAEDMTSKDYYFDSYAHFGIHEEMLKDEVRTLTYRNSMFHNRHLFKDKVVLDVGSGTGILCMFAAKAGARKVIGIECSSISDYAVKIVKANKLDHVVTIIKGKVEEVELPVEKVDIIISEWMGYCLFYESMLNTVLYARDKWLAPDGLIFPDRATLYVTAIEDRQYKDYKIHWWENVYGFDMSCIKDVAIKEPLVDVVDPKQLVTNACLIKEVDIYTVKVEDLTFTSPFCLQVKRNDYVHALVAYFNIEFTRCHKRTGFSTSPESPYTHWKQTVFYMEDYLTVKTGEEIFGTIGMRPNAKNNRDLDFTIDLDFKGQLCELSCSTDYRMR
BSA TAMRA ctr – counter-screen for TCR-CD3 interaction inhibitors: BSA probe. actives 10% (n = 1,200). shares compounds with TCR-CD3 inh. AID 652035. TAMRA-labeled BSA probe fluorescence counterscreen. inhibition, % at 9.4 µM; in the data active = inhibition above about 23%;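 also: 0% = buffer low control and 100% = reference high control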
TCR-CD3 inh conf – TCR-CD3 interaction inhibition, confirmation | shares compounds with TCR-CD3 inh | TAMRA-labeled TCR probe fluorescence binding assay | inhibition, % at 9.4 µM | actives 48% (n = 1,200) | AID 652036
PRMT1 confirm – confirmation of human PRMT1 inhibitors. inhibition, % at 2.79 µM. recombinant His-PRMT1, activity-based probe fluorescence polarization. actives 42% (n = 3,300). AID 687036. shares compounds with PRMT1 FP inh;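 active = mean inhibition across replicates above the hit cutoff derived for the earlier primary screen, cut at about 22% in these data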
Numbers without * were called inactive; nt = not tested or not shown. This is a sample that favours compounds with a hit; in the whole collection about 2.9% have one here. Rule as the data show it, unless noted: active = inhibition above about 19%; inactive = the rest.

SMILES	mABHD4 FP	SIAE primary	TCR-CD3 inh	PAD4 inh	HTRA1 inhibitor	PRMT1 FP inh	PRMT1 confirm	others
CN1C(=O)/C(=C/C=C/c2ccco2)C(=O)NC1=S	-87	-75	-91	-13	-32	40*	57*
CCOC(=O)[C@]12Cc3cc(C)ccc3[C@H]1N(C1CCCCC1)C(=O)c1ccccc12	1	2	-2	nt	nt	-1	nt
CN(C)c1ccc2c(c1)N=C(c1ccco1)OP2(=S)N1CCOCC1 (stereo unspecified)	16	13	3	-1	-4	26*	50*
CC(=O)OC1CC2OC3C=C(C)CCC3(C)C1(C)C21CO1 (stereo unspecified)	-3	-2	7	nt	nt	-3	nt
COc1ccc(Cl)cc1N=Cc1c(O)n(C)c(=O)n(C)c1=O	0	-1	-1	-1	2	-1	nt
COc1cccc(NC2=NCCS2)c1	-2	1	-6	nt	nt	4	nt
COP(=S)(OC)SCn1nnc2ccccc2c1=O	0	3	-5	nt	7	89*	74*
O=C1NC(=O)C(=Cc2ccc3c(c2)OCO3)C(=O)N1	0	-2	-8	-2	nt	25*	1
O=c1c2ccccc2nc(/C=C/c2ccc3c(c2)OCO3)n1-c1ccccc1	-8	-1	-10	6	-5	-2	nt
O=C(NCCN1CCC2(CC1)C(=O)NCN2c1ccccc1)c1ccc(Cl)cc1	7	6	6	nt	nt	-2	nt
O=C1NC(=O)N(Cc2ccccc2)C(=O)/C1=C\C=C\c1ccco1	-35	-20	-23	-12	-2	36*	1
COc1ccc(CCN)cc1S(N)(=O)=O	-1	-3	-2	nt	nt	-3	nt
COC(=O)C1CC(OC(C)=O)C(=O)[C@H]2C1(C)CC[C@H]1C(=O)OC(c3ccoc3)CC12C (stereo partly specified)	1	1	1	nt	nt	2	nt
CN1C[C@H](CNC(=O)OCc2ccccc2)C[C@@H]2c3cccc4c3c(cn4C)C[C@H]21	9	6	2	2	6	39*	7
O=C(N/N=C/c1c(O)n(-c2ccccc2)c(=S)[nH]c1=O)c1ccccc1	3	-11	27*	-5	nt	-2	nt	BSA TAMRA ctr=-11;TCR-CD3 inh conf=7
COC(=O)C1=C(c2ccc(OC(F)(F)F)cc2)C[C@@H]2CC[C@H]1N2C(=O)NCc1ccco1	12	7	-3	nt	nt	1	nt
Cc1ccc2cc(C=C(C#N)C#N)c(Cl)nc2c1	7	8	-2	-5	-12	52*	22*
Cc1cccc(N2C(=O)NC(=O)/C(=C\C=C\c3ccco3)C2=O)c1	-1	-14	-17	-7	0	36*	1
O=C(CN1C(=O)[C@@H](Cc2ccc(O)cc2)N=C(c2ccccc2)c2ccccc21)NC1CCCCC1	-12	0	nt	nt	nt	-1	nt
Cc1ccccc1C(=O)NCCN1CCC2(CC1)C(=O)NCN2c1ccccc1	4	0	-2	nt	nt	6	nt
O=C1NC(=O)N(Cc2ccco2)C(=O)/C1=C/C=C/c1ccco1	-13	-15	1	-6	2	61*	13
COc1cc2c(cc1O)CC1c3c(cc(O)c(OC)c3-2)CCN1C (stereo unspecified)	24	11	22*	-2	8	0	nt	BSA TAMRA ctr=-1;TCR-CD3 inh conf=7
Oc1ccc(C[C@H]2NCCc3cc(O)c(O)cc32)cc1O	15	16	113*	nt	28	19	nt	BSA TAMRA ctr=-5;TCR-CD3 inh conf=19*
COC(=O)C1=C(C(=O)OC)SC2(S1)C(C(=O)OC)=C(C(=O)OC)Sc1c2ssc1=O	8	2	-4	nt	10	105*	nt
CC(C)(C)NC(=O)C1CN=C(c2ccccc2)c2cc(Cl)ccc2N1C(=O)C1CCC1 (stereo unspecified)	7	5	nt	nt	nt	-2	nt
SMILES	mABHD4 FP	SIAE primary	TCR-CD3 inh	PAD4 inh	HTRA1 inhibitor	PRMT1 FP inh	PRMT1 confirm	others
C=CCN(CC#CCO)Cc1ccc(OC)cc1OC	1	2	nt	nt	nt	-3	nt
CC(=O)Nc1ccc(C=C2C(=O)NC(=O)NC2=O)cc1	9	-1	51*	nt	-1	7	nt	BSA TAMRA ctr=-3;TCR-CD3 inh conf=-4
N#CCC[C@@H]1CC[C@]2(CCCN(Cc3ccccn3)C2)O1	-3	-4	nt	nt	nt	4	nt
CN1C(=O)C(=Cc2cn(CC#N)c3ccccc23)C(=O)N(C)C1=O	3	-6	-5	nt	-15	32*	11
O=C(/C=C/c1ccccc1)N1Cc2ccccc2-n2nncc2C1	1	-2	4	nt	6	-6	nt
O=C(N/N=C/c1c(O)n(Cc2ccccc2)c(=O)[nH]c1=O)c1ccncc1	24	4	26*	-1	nt	-2	nt	BSA TAMRA ctr=-11;TCR-CD3 inh conf=9
O=C1NC(=O)N(Cc2ccccc2)C(=O)/C1=C/N1CCCc2ccccc21	0	3	-9	-1	4	28*	-8
CCOC(=O)CC[C@@H]1CC[C@]2(CCCN(Cc3cccnc3)C2)O1	2	4	nt	nt	nt	1	nt
Cc1cc(/C=C2\C(=O)NC(=O)N(Cc3ccccc3Cl)C2=O)c(C)n1-c1ccc(C(=O)O)cc1	-5	-12	8	-13	-1	12	nt
CN1C[C@H](CO)C[C@@H]2c3cccc4[nH]cc(c34)C[C@H]21	0	2	-7	-3	-3	7	nt
CN1C(=O)C(=Cc2cn(CC(=O)N3CCCC3)c3ccccc23)C(=O)N(C)C1=O	2	-7	-5	-3	12	32*	-4
C/C(=N\NC(=O)c1ccccc1O)c1c(O)n(Cc2ccccc2)c(=O)[nH]c1=O	25	4	34*	-3	23	3	nt	BSA TAMRA ctr=-15;TCR-CD3 inh conf=37*
[Cl][Pt+2][Cl].[NH-]C1CCCCC1[NH-] (stereo unspecified)	-2	4	9	2	6	47*	8
COc1cc2c(c3oc4cccc(O)c4c(=O)c13)[C@@H]1C=CO[C@@H]1O2	4	-10	nt	nt	nt	2	nt
Cc1ccc(N2C(=O)NC(=O)/C(=C\C=C\c3ccco3)C2=O)cc1	-2	-11	-4	-4	8	20	nt
C/C(=N\NC(=O)c1ccncc1)c1c(O)n(Cc2ccccc2)c(=O)[nH]c1=O	8	0	19*	-7	5	0	nt	BSA TAMRA ctr=-7;TCR-CD3 inh conf=11
C/C(=N\Nc1ccccc1)c1c(O)n(Cc2ccccc2)c(=O)[nH]c1=O	-7	0	13	-20	-8	7	nt
Clc1cc(Cl)cc(CN2Cc3ccccc3-n3nncc3C2)c1	-2	-1	nt	nt	nt	-3	nt

Bioassay records: PubChem BioAssay, The Scripps Research Institute Molecular Screening Center
